In the library only some 3.4% were active in any assay of this set; here they are far more common.
SIRT5 inh = blocks human SIRT5 desuccinylation of peptide; Q9NXA8; Purified SirT5, succinyl-peptide AMC, trypsin-coupled fluorescence; inhibition, % at 15 µM; 330,000 tested, 1.1% active; in the data active means inhibition above about 15%
MLL AF4-AF9 inh = inhibitors of human MLL-AF4/AF9 interaction. inhibition, % at 10 µM. 350,000 tested, 0.47% active. P42568. AlphaScreen, biotin-AF4 peptide binding to FLAG-AF9;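 active means every replicate reaching a set inhibition limit, whatever the replicate mean, cut at about 25% in these data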;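 further: 0% = plate neutral control median and 100% = total signal loss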
Target sequence (P42568 whole entry, looked up): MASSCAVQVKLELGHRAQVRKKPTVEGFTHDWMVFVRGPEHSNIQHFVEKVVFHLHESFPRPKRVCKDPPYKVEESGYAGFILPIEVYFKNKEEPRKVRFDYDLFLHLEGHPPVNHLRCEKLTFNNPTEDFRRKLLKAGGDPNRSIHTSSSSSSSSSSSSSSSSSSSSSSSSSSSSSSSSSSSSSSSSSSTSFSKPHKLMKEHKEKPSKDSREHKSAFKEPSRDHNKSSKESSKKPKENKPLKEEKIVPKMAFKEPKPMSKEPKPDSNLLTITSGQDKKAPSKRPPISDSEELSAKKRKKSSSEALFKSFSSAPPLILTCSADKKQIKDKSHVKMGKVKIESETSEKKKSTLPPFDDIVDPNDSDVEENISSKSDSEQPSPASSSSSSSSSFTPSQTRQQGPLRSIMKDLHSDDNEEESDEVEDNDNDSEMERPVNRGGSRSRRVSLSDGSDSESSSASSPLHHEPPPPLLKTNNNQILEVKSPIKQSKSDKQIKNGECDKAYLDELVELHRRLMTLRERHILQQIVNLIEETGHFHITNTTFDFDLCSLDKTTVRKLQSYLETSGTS
E-selectin induc = induces E-selectin expression in human endothelial cells; 260,000 tested, 0.37% active; activation, % at 7.58 µM; HUVEC E-selectin immunofluorescence imaging; normalized: neutral wells 0, TNF-alpha wells 100; P16581;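 active means mean E-selectin-positive cell signal at least 10% of the positive control, reached in at least 60% of replicates, without over 20% cell loss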
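Assay system: HUVEC, human umbilical vein endothelial cells / Amount: 3,000 HUVEC/well / Controls: TNF-alpha positive control, DMSO neutral control / Compound dosing: single concentration / Medium: EGM-2 over gelatin coat / Evaluation: percent E-selectin-positive cells / Signal: immunofluorescence imaging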
S100A4 MyoIIA = blocks human S100A4 binding to myosin IIA peptide; S100A4/TAMRA-MyoIIA peptide fluorescence polarization; P26447; inhibition, % at 10.7 µM; 360,000 tested, 0.14% active; AID 652163;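 active means mean inhibition of at least 70% across replicates, with every replicate also reaching that level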
Target sequence (P26447 whole entry, looked up): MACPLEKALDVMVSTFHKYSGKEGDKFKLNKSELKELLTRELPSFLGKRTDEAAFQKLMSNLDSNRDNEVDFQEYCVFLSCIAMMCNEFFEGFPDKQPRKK
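Test system: S100A4 monomer protein; Medium: HEPES pH 7.2 with CaCl2, KCl, NaCl, DTT, Triton; Probe or stimulus: TAMRA-labelled myosin IIA heavy-chain peptide probe, 5 nM; Doses: one dose per compound; Times: polarization read 5 min after assay mix addition, stable 5–60 min; Benchmarks: neutral control DMSO, positive control TFP.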
ERAP1 HTS inh = blocks human ERAP1 aminopeptidase activity; Q9NZ08; recombinant ERAP1, Leu-AMC fluorescence, 60 min; inhibition, % at 10.7 µM; 340,000 tested, 0.15% active;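 active means mean replicate inhibition of at least 30%, or all replicates individually reaching that 30% level; inactive means mean below 30% and not every replicate reaching it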;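 further: 0% = neutral control wells and 100% = L-leucinethiol positive control wells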
Ecoli rRNA inh = inhibits bacterial ribosomal RNA function over humanized ribosomes. E. coli WT GFP vs humanized-ribosome RFP mutants, fluorescence, 24 h; active compounds read low; DMSO median 0, no signal -100. GFP signal change (wild-type ribosome), % (test concentration not listed). 350,000 tested, 1.6% active;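 active means significant combined selectivity score with lowered wild-type GFP, culture density cut under 30%, mutant RFP and density less affected; inactive means any of these conditions unmet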
Starred values were filed as active, the others as inactive; / = not tested or not shown; ! = a repeat was not active.

SMILES | SIRT5 inh | MLL AF4-AF9 inh | E-selectin induc | S100A4 MyoIIA | ERAP1 HTS inh | Ecoli rRNA inh
CNC[C@@H]1OCCCC[C@@H](C)Oc2ccc(NC(=O)Cc3ccccc3)cc2C(=O)N([C@H](C)CO)C[C@H]1C | 3 | -9 | 0 | -9 | -5 | 2
CC1CCN(CCCOc2ccc(Cl)cc2Br)CC1 | 2 | -1 | 0 | 1 | -1 | 11
COC(=O)CCCCC1SCC2NC(=O)NC21O (centres undefined) | 3 | 54* | / | 0 | 2 | 17
Cc1cc(OC(=O)c2cc([N+](=O)[O-])ccc2Cl)c([N+](=O)[O-])c(=O)[nH]1 | 0 | 47* | 1 | 8 | -4 | -17
COC(=O)/C=C/c1sc2nc(C)cc(C)c2c1N=CN(C)C | 32* | 5 | / | 4 | -5 | 4
N#C[C@H]1[C@@H](c2ccc(-c3ccccc3F)cc2)[C@H](CO)N1C(=O)Cc1ccccc1 | 3 | 1 | 0 | 4 | 5 | -56
COc1cc(/C=C(/C#N)c2nc3ccccc3[nH]2)ccc1OCc1ccc(C(=O)O)o1 | 18* | 1 | / | -8 | 23 | 3
O=C(COC(=O)c1ccccc1Cl)NCCC1=CCCCC1 | 0 | -4 | 0 | 0 | 1 | -21*
O=C(NC(=S)N1CCCCC1)c1csc([N+](=O)[O-])c1 | -2 | 1 | / | -3 | 0 | -23*
COc1ccc(CN(C)CC(=O)Nc2sc3c(c2C#N)CCC3)c(OC)c1 | 15* | 6 | / | 4 | -1 | -22
Cc1cccc(NC(=O)C2CC(=O)n3ncnc3N2)c1 (centres undefined) | 79* | 1 | 0 | -1 | / | 3
C[C@H](CO)N1C[C@H](C)[C@@H](CN(C)S(=O)(=O)c2cccs2)OCCCC[C@H](C)Oc2ccc(NS(C)(=O)=O)cc2C1=O | 5 | -7 | 0 | 106* | -6 | -6
O=C(C1CCCCC1)N1CC2(C1)[C@@H](c1ccccc1)[C@@H](CO)N2Cc1nccs1 | 4 | / | 0 | 2 | 1 | -4
COCC(=O)N[C@H]1C=C[C@@H](CC(=O)NCc2ccc(Cl)cc2)O[C@@H]1CO | / | / | 0 | / | / | 2
CCOc1ccc(/C=C2\SC(=S)N(NS(=O)(=O)c3ccc(C)cc3)C2=O)cc1OC | 3 | 6 | 0 | 0 | / | -24*
COc1cccc(C#Cc2cnc3c(c2)C(=O)N([C@@H](C)CO)C[C@H](C)[C@H](CN(C)C(=O)C2CCOCC2)O3)c1 | -6 | -1 | 0 | 4 | 1 | 4
NC(=O)NN=C1CC2CC1C1C=CCC21 (centres undefined) | -5 | 3 | 0 | 8 | -1 | 0
CC(=O)N(C)C[C@@H]1Oc2cc(C#Cc3ccccn3)ccc2S(=O)(=O)N([C@H](C)CO)C[C@H]1C | -3 | 0 | 0 | -8 | -10 | -2
COc1ccc2c3c([nH]c2c1)[C@H](CO)N(C(=O)CC1CC1)CC31CCN(C(=O)CC2CC2)CC1 | -3 | -4 | 0 | 1 | 0 | 0
c1ccc(Cc2cc[n+](Cc3ccccn3)cc2)cc1 | / | 1 | 45* | -3 | / | 21
O=C1C(=O)c2ccccc2C(O)=C1c1cccc([N+](=O)[O-])c1 | -1 | 7 | 4 | -7 | 4 | -24*
Cc1cccc2cc(CN(CC3CCCO3)S(=O)(=O)c3ccccc3)c(=O)[nH]c12 (centres undefined) | -4 | 2 | / | 0 | 1 | -24*
COc1ccc(/C=N/NC(=O)C(=O)/C=C2\NC3(CCCC3)Cc3ccccc32)cc1 | 1 | 7 | 1 | 0 | 1 | /
CCN1CCN(C(=O)c2ccc3c(c2)N(Cc2ccccc2)C(=O)c2ccccc2S3=O)CC1 (centres undefined) | -2 | 49* | 0 | -3 | 2 | 6
CC1(C)Cc2c(c(N3CCOCC3)nc3sc4c(NCC5CCCO5)nnnc4c23)CS1 (centres undefined) | -1 | 26* | 0 | -3 | -2 | 5
SMILES | SIRT5 inh | MLL AF4-AF9 inh | E-selectin induc | S100A4 MyoIIA | ERAP1 HTS inh | Ecoli rRNA inh
CC(=O)N1CC(C)Sc2ccc(S(=O)(=O)NCCc3ccccc3)cc21 (centres undefined) | -1 | -2 | / | 1 | -1 | -25*
CC(NC(=O)COC(=O)CCc1nc2ccccc2c(=O)[nH]1)c1ccccc1 (centres undefined) | -2 | 0 | 49* | 1 | 0 | -1
COC(=O)C1=C(C)N(Cc2ccccc2C(F)(F)F)C(=NCc2ccc3c(c2)OCO3)NC1c1ccccc1 (centres undefined) | 17* | / | 0 | -13 | 0 | -42
O=C(c1[nH]c(C(F)(F)F)nc1-c1ccccc1)N1CCCN(Cc2ccc(F)cc2)CC1 | 29* | 2 | 0 | -2 | 6 | 0
Cc1nonc1NC(=O)CSc1nc2ccc(Cl)cc2[nH]1 | 1 | 1 | 0 | -4 | -5 | -3
Cc1ccc(S(=O)(=O)N2CCCc3ccccc32)cc1 | -2 | -3 | / | -2 | 1 | -43
CC(C)OC(=O)N(C)C[C@H]1OCc2ccccc2-c2ccccc2C(=O)N([C@@H](C)CO)C[C@H]1C | / | / | / | / | / | 2
C(=N\Nc1nc2ccccc2[nH]1)/c1ccccc1 | -6 | 7 | 0 | -2 | -5 | -53
Oc1ccccc1C=Nc1cccc2ccccc12 | -5 | -3 | 0 | -4 | -1 | 2
CCN1[C@@H]2c3ccc(-c4ccccc4F)c(=O)n3C[C@H]1[C@H](CO)[C@H]2C(=O)N1CCOCC1 | 7 | 1 | 0 | -4 | -2 | 4
Cc1noc(C)c1S(=O)(=O)N(C)C[C@H]1Oc2ccc(NC(=O)CCCN(C)C)cc2C(=O)N([C@H](C)CO)C[C@@H]1C | / | / | -2 | / | / | -3
CC1(C)c2ccccc2N2CC(=O)N(CC(N)=O)C21C (centres undefined) | / | 0 | / | 118* | / | /
Cc1cccc(C)c1Nc1ncnc2ccccc12 | -4 | 2 | 0 | -8 | -2 | -34*
COc1ccc(CN(C)C[C@@H]2Oc3ccc(NC(=O)NC4CCCCC4)cc3CC(=O)N([C@H](C)CO)C[C@@H]2C)cc1 | 15* | 2 | 1 | 2 | -2 | -2
C[C@@H]1CN([C@H](C)CO)C(=O)c2cc(C#CC3CC3)cnc2O[C@@H]1CN(C)S(C)(=O)=O | 4 | -7 | 0 | 117* | 0 | 6
Cc1ccc(N(C(=O)c2csnn2)C(C(=O)NC2CCCCC2)c2ccco2)cc1 (centres undefined) | 79* | 2 | / | 1 | -1 | 1
COc1ccccc1C(=O)Nc1ccc2c(c1)OC[C@H](C)N(C)C[C@@H](C)[C@@H](OC)CN(C)C2=O | -1 | 1 | 0 | 12 | 3 | 2
CN(C)c1ccnc(Nc2ccccc2)c1C#N | -1 | -7 | / | -19 | 8 | 21
CN1CCN(c2ccccc2NC(=O)c2ccc(N3CCCCC3)c([N+](=O)[O-])c2)CC1 | 1 | 27* | 7 | -2 | -2 | -30
COc1cc(/C=C/C(=O)O)cc(S(=O)(=O)Nc2cc(Cl)c(Cl)cc2Cl)c1OC | 17* | -1 | 5 | -19 | -4 | -9
COc1cc2ccccc2cc1C(=O)NC1CCCC1 | -2 | -5 | 0 | -1 | -4 | -21*
Nc1nc(Nc2ccccc2)nc(N2CCCC2)c1[N+](=O)[O-] | 2 | 14 | 1 | -3 | 2 | -27

Source: PubChem (Broad Institute)
